Laboratory results reported in PubChem BioAssay.
Active and inactive are the calls of the source.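 How the source made its calls, unless noted: active means fluorescence slope higher than the sample average by over 3 SD (cut at about -0.22 in these data, passing the limit was not always enough); inactive means the rest.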

How the values were obtained:
[1] = inhibitors of TNFa-induced NFkB p65 translocation, primary screen, imaging, HUVEC, MLSMR starter and 10KST1 sets (AID 438;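 active means inhibition above 20% together with a positive visual image hit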;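 further: compound added about 3h40 before a 20 min TNFalpha stimulation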;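 on inhibition: signal is the nuclear over cytoplasmic p65 intensity ratio per well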); settings: HUVEC TNFa-induced p65 nuclear translocation; cell count: measured here: nuclei count (cytotoxicity indicator), at 2.08 µM; inhibition: at 2 µM, stronger effect = higher value, 0% TNFa-plus-vehicle, 100% no-TNFa wells
[2] = inhibitors of mutant huntingtin aggregation, primary screen, imaging, exon1htt(103Q)mCFP cells, high-content imaging (AID 483;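 active means visual image review flags a hit and inhibition of aggregation exceeds 20%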;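 further: compound exposure lasted 3 days before fixation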;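 on nuclei count: percent of the per-plate median nuclei count of sample wells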); settings: exon1htt(103Q)mCFP cell line, aggregate imaging, at 2 µM; inhibition of aggregation: stronger effect = higher value; nuclei count: measured here: cell count, toxicity
[3] = inhibitors of E-selectin induction by TNFa, primary screen, imaging, HUVEC, immunofluorescence, MLSMR starter and 10KST1 sets (AID 487;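 active means visually confirmed hit in the image check and inhibition above 20%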;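 on inhibition: signal is fraction of cell area covered by stained E-selectin grains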;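 on nuclei count: 100% = median nuclei count of all wells on the same plate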); settings: HUVEC TNFalpha-induced E-selectin immunofluorescence imaging, at 2 µM; inhibition: stronger effect = higher value; nuclei count: measured here: cell number, toxicity
[4] = target: Voltage-gated potassium channel subunit beta-2 (Rattus norvegicus) (UniProt P62483); experiment: KvBeta enzyme negative modulators, primary screen, biochemical, NADPH fluorescence (AID 622); settings: recombinant KvBeta, 4-cyanobenzaldehyde reduction, at 10 µM, stronger effect = higher value;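 further: slope of raw intensity against log time taken from 70 to 1610 s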
Sequence of Voltage-gated potassium channel subunit beta-2 (Rattus norvegicus) (P62483 whole entry, looked up): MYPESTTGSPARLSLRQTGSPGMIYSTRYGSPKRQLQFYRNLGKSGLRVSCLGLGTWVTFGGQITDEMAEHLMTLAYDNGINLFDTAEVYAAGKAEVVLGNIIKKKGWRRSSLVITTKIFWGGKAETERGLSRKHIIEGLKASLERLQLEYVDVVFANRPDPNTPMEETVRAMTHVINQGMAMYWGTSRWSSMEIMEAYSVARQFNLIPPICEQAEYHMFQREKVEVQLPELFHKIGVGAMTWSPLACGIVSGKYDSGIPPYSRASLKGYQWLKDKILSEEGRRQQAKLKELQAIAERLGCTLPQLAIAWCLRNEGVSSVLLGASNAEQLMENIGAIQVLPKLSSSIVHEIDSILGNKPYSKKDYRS

[5] = target: Voltage-gated potassium channel subunit beta-2 (Rattus norvegicus) (UniProt P62483); experiment: KvBeta positive modulators, primary screen, biochemical, NADPH fluorescence (AID 623;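 active means NADPH fluorescence slope more negative than the mean of all samples by about 3 SD, 99.7% confidence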;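 further: fluorescence intensity change per second fitted from 20 to 320 s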); settings: Recombinant KvBeta, NADPH fluorescence decrease slope, 10 min; at 10 µM; stronger effect = lower value
[6] = target: Muscarinic acetylcholine receptor M4 (Homo sapiens) (UniProt P08173); experiment: compounds altering M4/GIRK thallium flux, either direction, primary screen, M4 allosteric agonist project, cell-based, HEK293 M4/GIRK, BTC-AM (AID 625;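 active means fluorescence slope after compound addition differing from the mean of all tested samples at 99.7% confidence, mostly higher but some lower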;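 further: thallium influx through GIRK channels coupled to M4 in HEK293 cells with BTC-AM dye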); settings: at 10 µM, actives lie on both sides
Sequence of Muscarinic acetylcholine receptor M4 (Homo sapiens) (P08173 whole entry, looked up): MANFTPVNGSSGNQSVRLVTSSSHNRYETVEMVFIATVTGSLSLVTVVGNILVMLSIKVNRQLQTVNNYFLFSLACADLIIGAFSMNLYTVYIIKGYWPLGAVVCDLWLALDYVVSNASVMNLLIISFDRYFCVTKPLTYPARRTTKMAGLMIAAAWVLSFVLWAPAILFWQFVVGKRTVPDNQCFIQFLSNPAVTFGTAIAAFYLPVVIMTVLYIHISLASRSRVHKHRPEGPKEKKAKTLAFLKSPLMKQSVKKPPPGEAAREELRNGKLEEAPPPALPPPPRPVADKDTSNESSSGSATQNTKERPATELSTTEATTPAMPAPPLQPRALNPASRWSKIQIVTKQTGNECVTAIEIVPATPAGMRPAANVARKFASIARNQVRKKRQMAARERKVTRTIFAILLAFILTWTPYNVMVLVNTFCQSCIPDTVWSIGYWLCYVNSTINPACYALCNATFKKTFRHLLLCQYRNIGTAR
In short: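 Assay system: HEK293 cells with M4 receptor and GIRK channels / Controls: carbachol and DMSO controls / Schedule: 1 h dye loading, 2 min kinetic read / Technique: kinetic fluorescence with BTC-AM dye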

[7] = inhibitors of Sendai virus-induced IRF3 signaling, primary screen, TLR/RLR signaling modifier project, cell-based, Sendai virus stimulus, luciferase, 10K MLSCN set (AID 602276;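 active means inhibition at or above 50% at 10 µM; inactive means inhibition below 50%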;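 further: firefly luciferase from ISG56 promoter only with Renilla not read in this screen; 0% = Sendai virus plus DMSO and 100% = medium plus DMSO without virus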); settings: HEK293 RL24 IRF3 luciferase reporter, at 10 µM, stronger effect = higher value
[8] = inhibitors of poly I:C-induced TLR3 signaling, primary screen, cell-based, poly I:C stimulus, luciferase, 10K MLSCN set (AID 602277;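 active means inhibition of the reporter signal at or above 50%; inactive means inhibition below 50%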); settings: HEK293-TLR3 RL24 IRF3 luciferase reporter, at 10 µM, stronger effect = higher value

Row | SMILES | cell count [1] | inhibition [1] | inhibition of aggregation [2] | nuclei count [2] [%] | inhibition [3] | nuclei count [3] [%] | fluorescence slope [4] | NADPH fluorescence slope [5] | fluorescence slope [6] | inhibition [7] | inhibition [8]
1 | CN1C(=O)CC(C(=O)Nc2ccc(F)cc2)SC1=Nc1ccc2c(c1)OCO2 (centres undefined) | 715 | -5.4% (inactive) | 11.5% (inactive) | 117 | -15.7% (inactive) | 118 | -0.269 (inactive) | -3.8e-05 (inactive) | 0.0044 (inactive) | 16.1% (inactive) | 4.96% (inactive)
2 | Clc1ccc(Cn2ncc3c(NCc4cccnc4)ncnc32)cc1 | 321 | -13.5% (inactive) | -3.5% (inactive) | 113 | 41.6% (inactive) | 82 | -0.55 (inactive) | -0.000128 (inactive) | 0.00407 (inactive) | 13.3% (inactive) | -35.2% (inactive)
3 | CCCCN(c1ccccc1)S(=O)(=O)c1ccc2c(c1)CCN2C(=O)CCC(=O)O | 648 | 1.3% (inactive) | 7.8% (inactive) | 112 | -65.5% (inactive) | 117 | -0.526 (inactive) | 5.3e-05 (inactive) | 0.00543 (inactive) | 22.6% (inactive) | 99.4% (active)
4 | CCC1C(=O)n2nc(-c3ccccc3)cc2N=C1C (centres undefined) | 330 | 0% (inactive) | -7.3% (inactive) | 102 | -4.1% (inactive) | 114 | -0.506 (inactive) | -4.6e-05 (inactive) | 0.006 (inactive) | -22% (inactive) | -37% (inactive)
5 | Cc1ccc(-c2nnn(CC(=O)N(CC3CCCO3)C(C(=O)NC(C)(C)C)c3ccc(F)cc3)n2)o1 (centres undefined) | 415 | 5.7% (inactive) | 3.4% (inactive) | 112 | -64% (inactive) | 118 | -0.563 (inactive) | -3.8e-05 (inactive) | 0.00486 (inactive) | 9.86% (inactive) | 15.3% (inactive)
6 | O=S(=O)(NCc1ccco1)c1cccc2cccnc12 | 336 | 0% (inactive) | -18.3% (inactive) | 111 | -65.9% (inactive) | 103 | -0.551 (inactive) | -1.2e-05 (inactive) | 0.00492 (inactive) | 13.3% (inactive) | 13% (inactive)
7 | CCC1Cc2c(nc3c4c(nc(N5CCOCC5)c(C#N)c24)NC(C)=N3)O1 (centres undefined) | 657 | 0.8% (inactive) | 7.2% (inactive) | 92.3 | 43.9% (inactive) | 97.4 | -0.35 (inactive) | -1.8e-05 (inactive) | 0.00571 (inactive) | 14.3% (inactive) | 1.06% (inactive)
8 | COCCCNC(=O)C(Cc1ccccc1)NS(=O)(=O)c1ccc2c(c1)c(=O)n(C)c(=O)n2C (centres undefined) | 561 | -2.5% (inactive) | 42.3% (active) | 94.5 | -10.2% (inactive) | 117 | -0.468 (inactive) | -8e-06 (inactive) | 0.00611 (inactive) | -1.6% (inactive) | 19.2% (inactive)
9 | Cc1ccc(S(=O)(=O)N2CCCC2C(=O)n2nc(C)cc2C)cc1 (centres undefined) | 432 | -12.3% (inactive) | 15.8% (inactive) | 86.2 | 46.7% (inactive) | 93.5 | -0.341 (inactive) | -4.4e-05 (inactive) | 0.00537 (inactive) | 12.5% (inactive) | 19.1% (inactive)
10 | Cc1c(C(=O)O)sc2ncn(C)c(=O)c12 | 745 | 2.8% (inactive) | -9% (inactive) | 116 | 21% (inactive) | 106 | -0.553 (inactive) | -2.2e-05 (inactive) | 0.00525 (inactive) | 2.12% (inactive) | -1.59% (inactive)
11 | CCN(CC)S(=O)(=O)c1ccc(N2CCCC2)c(C(=O)OCC(=O)/C(C#N)=C(\C)N)c1 | 560 | -16% (inactive) | 6.5% (inactive) | 98.3 | 8.4% (inactive) | 101 | -0.428 (inactive) | 6.6e-05 (inactive) | 0.00583 (inactive) | 15.9% (inactive) | 24.1% (inactive)
12 | CC(C)CCn1c(N)c(S(=O)(=O)c2cccs2)c2nc3ccccc3nc21 | 652 | 2% (inactive) | 0% (inactive) | 105 | -67.7% (inactive) | 124 | -0.398 (inactive) | 1.8e-05 (inactive) | 0.00628 (inactive) | 8.07% (inactive) | -1.32% (inactive)
13 | O=C1CCC(=O)N1OCCCOc1ccc(Br)cc1Cl | 490 | 1% (inactive) | 9% (inactive) | 74.1 | -76% (inactive) | 106 | -0.456 (inactive) | 2e-05 (inactive) | 0.00805 (inactive) | 16.1% (inactive) | 18% (inactive)
14 | COc1ccc(C(=O)N2CCOCC2)cc1Br | 406 | -7.6% (inactive) | 5.4% (inactive) | 90.8 | -24.6% (inactive) | 108 | -0.49 (inactive) | 3.2e-05 (inactive) | 0.0055 (inactive) | -0.192% (inactive) | -3.39% (inactive)
15 | Cc1occc1-c1nnc(SCC(=O)NCC2CCCO2)n1C (centres undefined) | 687 | -0.3% (inactive) | -23% (inactive) | 120 | 40.7% (inactive) | 95 | -0.521 (inactive) | 0.00013 (inactive) | 0.0055 (inactive) | 16.7% (inactive) | 10.3% (inactive)
16 | COc1cc(C2C(C(=O)c3ccc(C)o3)=C(O)C(=O)N2c2cc(C)on2)cc(Br)c1O (centres undefined) | 724 | -16.4% (inactive) | -2.8% (inactive) | 109 | -127% (inactive) | 118 | -0.518 (inactive) | -3e-05 (inactive) | 0.00505 (inactive) | 13.3% (inactive) | 19.1% (inactive)
17 | CC(=O)Nc1ccc(S(=O)(=O)N2CCSC2c2ccccc2)cc1 (centres undefined) | 241 | -12.1% (inactive) | -8.7% (inactive) | 106 | -34.7% (inactive) | 76.2 | -0.552 (inactive) | -3.6e-05 (inactive) | 0.00574 (inactive) | 18.3% (inactive) | 22% (inactive)
18 | CCOC(=O)c1ccc(NC(=O)CSc2ncccn2)cc1 | 366 | 10.7% (inactive) | -25% (inactive) | 101 | -62.8% (inactive) | 100 | -0.532 (inactive) | -0.000128 (inactive) | 0.0039 (inactive) | -20.7% (inactive) | -63.9% (inactive)
19 | COc1ccc(C)cc1NC(=O)CNC(=O)Cn1ccc2ccccc2c1=O | 730 | -14.1% (inactive) | -10.4% (inactive) | 108 | 21.2% (inactive) | 96.3 | -0.461 (inactive) | -2.5e-05 (inactive) | 0.0048 (inactive) | 25.5% (inactive) | 20.3% (inactive)
